Screening data: PubChem BioAssay, several laboratories
An excerpt weighted towards active compounds, which were near 5.8% of everything screened.
Cl transport mod = KCC2 cotransporter modulators, thallium flux, primary screen, cell-based, HEK293 KCC2, FluoZin-2 fluorescence, MLSMR | Solute carrier family 12 member 5 (Homo sapiens), Q9H2X9 | KCC2 cells, thallium flux FluoZin-2 fluorescence | B-score of Tl+ flux slope (higher = more flux/activation; lower = inhibition) at 10 µM | hit rate 2.2% among 190,000;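 active means thallium flux slope and its plate-corrected score both differing from the plate sample mean at a set confidence after two filtering rounds, in either direction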;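 further: slope of fluorescence scaled to starting intensity during 10 to 20 s after thallium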
ROMK mod = ROMK potassium channel modulators, primary screen, cell-based, thallium flux, MLSMR library; ATP-sensitive inward rectifier potassium channel 1 (Homo sapiens), P48048; B-score at 10 µM; hit rate 2% among 130,000; Tet-inducible ROMK, thallium flux fluorescence; actives lie on both sides;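 active means signal ratio slope over the read window, or its plate-corrected B-score, at least 3 SD from the plate mean, either direction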;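 further: B-score of the F/F0 ratio slope over 7 to 12 s after thallium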
WT yeast gro inh = growth inhibition of WT strain, primary screen, mitochondrial fusion inhibitor project, WT and mutant strains, chemical genetic | AID 1362, 2008 | inhibition, % at 10 µM | mitochondrial fusion phenotypic screen | hit rate 2.1% among 190,000; in the data active means inhibition above about 58%; tested in S. cerevisiae
NCF1 inh = p47phox/p22phox peptide binding inhibitors, primary screen, biochemical, uHTS, NADPH oxidase regulatory subunit; inhibition, % at 24.7 µM; hit rate 0.53% among 220,000; fluorescence polarization, 2 h; Neutrophil cytosol factor 1 (Homo sapiens), P14598;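 active means inhibition above about 30%, limit read from the data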;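 further: 0% = p47phox with labelled peptide and 100% = labelled peptide alone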
14-3-3 Bad PPI = inhibitors of 14-3-3 zeta/Bad binding, primary screen, biochemical, TR-FRET, bovine 14-3-3 zeta | 14-3-3 protein zeta/delta (Bos taurus), P63103 | TR-FRET 14-3-3zeta/Dy647-pBad peptide displacement, 1 h | inhibition, % at 21.7 µM | hit rate 0.71% among 220,000;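 active means inhibition above about 70%, limit read from the data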;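 further: 0% = full 14-3-3 plus peptide FRET controls and 100% = background without 14-3-3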
RBBP9 inh = human RBBP9 inhibitors, primary screen, biochemical, fluorescence polarization, FP-Rh probe, HTS; Serine hydrolase RBBP9 (Homo sapiens), O75884; recombinant RBBP9; inhibition, % at 7.94 µM; hit rate 0.2% among 220,000; AID 1515, 2009;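 active means inhibition above the campaign mean of all tested compounds plus 3 SD, cut at about 14% in these data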;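 further: plate controls were DMSO wells with RBBP9 for no effect and wells lacking RBBP9 protein for full effect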
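Test system – recombinant human RBBP9 · Input – RBBP9 2.5 µM in dispensing solution, pre-mixing · Medium – Tris buffer pH 8.0, NaCl, Pluronic · Schedule – preincubation 30 min plus labeling 45 min at 25 °C · Measured by – fluorescence polarization · Measure – % inhibition · Controls – DMSO and no-protein wells · Replicates – one well per compound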
The depositor's hits bear a star; x = no result shown.

SMILES	Cl transport mod	ROMK mod	WT yeast gro inh	NCF1 inh	14-3-3 Bad PPI	RBBP9 inh
COc1ccc(C2=Nc3ccc(C)cc3C(c3ccccc3)N2CC(=O)NN)cc1 (centres undefined)	0.37	-0.31	-17	-15	-4	-8
Cc1nc(N2CCN(S(=O)(=O)c3ccccc3C#N)CC2)c2c(-c3cccs3)csc2n1	0.14	0.7	27	-41	-21	-5
CCC(CC)C(=O)N1c2ccc(F)cc2CCC1C (centres undefined)	-0.24	0.43	17	-2	7	-8
CCC1Oc2ccc(C)cc2N(CC(=O)NCCCN2CCCCC2CC)C1=O (centres undefined)	-0.19	x	81*	-15	-6	6
CN(Cc1cccs1)c1nc(-c2cccnc2)nc2ccccc12	-3	-0.82	64*	-9	3	0
CS(=O)(=O)n1nc(OC(=O)c2cccc3ccccc23)cc1N	x	-2.1	x	-6	0	-8
Cn1c(N/N=C2\CCCc3ccccc32)nc2c1c(=O)n(Cc1ccc(F)cc1)c(=O)n2C	-0.01	x	7	8	96*	-6
CCCCOc1nc2ccccc2nc1C(C#N)S(=O)(=O)c1ccccc1 (centres undefined)	-0.76	-1.4	4	-14	72*	0
CC1=Nc2cccc3cccc(c23)N1	-0.026	x	20	158*	0	5
CCC(C)NC(=O)CSc1nnc(-c2ccc(Cl)cc2)n1N (centres undefined)	0.51	-0.4	-24	53*	-3	-4
COc1cccc(OC)c1OCCN(C)C	x	0.25	-4	-5	86*	-3
O=C(Nc1cccc(Cl)c1)Nc1cccc(Cl)c1	1.4	x	-12	-22	-8	-45
Cc1ccc(C(=O)NC(=S)Nc2ccccc2C(F)(F)F)cc1C	x	x	80*	-8	-17	-8
CCC(O)CNC(=O)CCc1nnc(C2(c3ccc(Cl)cc3)CCC2)o1 (centres undefined)	-0.54	0.53	-11	-3	-9	-9
N#Cc1cnc2c(-c3ccccc3)c(-c3ccccc3)nn2c1N	-0.59	0.29	8	-9	-6	-3
CN1CCN(NC(=O)c2ccc(Br)s2)CC1	-0.11	x	x	-3	-2	-1
COc1ccc2[nH]c(CN3CCN(CC(C)C)C(CCO)C3)c(C)c2c1 (centres undefined)	1.1	0.19	-6	-7	-5	0
Cc1ccc(CNC(=O)C(NS(=O)(=O)c2ccc3nc(C)sc3c2)C(C)C)cc1 (centres undefined)	0.8	x	-9	0	1	-9
COc1cc(/C=N/NC(=O)c2cc(C)oc2C)ccc1O	0.47	1.7	11	37*	-21	2
O=C(Cn1cnc2c(nnn2Cc2ccc(F)cc2)c1=O)NC1CCCC1	-1.3	x	6	-5	-1	-7
O=C(O)c1ccc(NC(=S)NC(NC(=O)c2ccco2)C(Cl)(Cl)Cl)cc1 (centres undefined)	0.31	1.6	10	-5	-11	-9
CCN(CC)CCOc1cc2c(nn1)Oc1ccccc1N2C	x	-0.35	-1	-7	83*	3
C/C(=N/Nc1cc(-c2ccccc2)nc(-c2ccccc2)n1)c1ccc(O)cc1	-0.051	-0.0063	98*	-17	-5	-9
COc1ccc(-c2nc3n(n2)C(c2cccnc2)C(C(N)=O)=C(C)N3)cc1 (centres undefined)	0.15	0.13	9	-3	-10	1
CC1CC(C)CN(CCCNC(=O)COc2cc(=O)n(C)c3ccccc23)C1 (centres undefined)	-0.062	x	-13	-5	0	-4
Cc1c(N)cc(N)cc1C(=O)O	0.35	x	x	-1	84*	-3
CC1CCN(S(=O)(=O)c2ccc(Oc3ccc([N+](=O)[O-])cc3)cc2)CC1	-0.22	x	61*	0	9	-7
Cc1ccc(C(=O)Nc2ccccc2Oc2ccccc2)cc1[N+](=O)[O-]	0.73	x	61*	-3	-10	-10
COc1ccc(NC(=O)CN(C)CC(=O)Nc2cccc(S(=O)(=O)N(C)c3ccccc3)c2)cc1	-0.34	0.046	-4	-4	-1	-6
CNC(=S)N1N=C(c2ccc(C)cc2)CC1c1ccc(Br)cc1 (centres undefined)	-0.012	-0.19	58*	-14	-21	2
